# Assay outcomes: PubChem BioAssay, Broad Institute
# An excerpt weighted towards active compounds, which were near 2.4% of everything screened.
# S100A4 MyoIIA: S100A4-myosin IIA interaction inhibition; P26447; S100A4/TAMRA-MyoIIA peptide fluorescence polarization; inhibition, % at 10.7 µM; 0.14% of 360,000 active; AID 652163;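 active means mean inhibition of at least 70% across replicates, with every replicate also reaching that level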
#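 Material: human S100A4 monomer with TAMRA-labelled myosin IIA peptide; buffer or medium: HEPES pH 7.2 with CaCl2, KCl, NaCl, DTT, Triton; compound dosing: one concentration per compound; schedule: 5 min incubation before reading; benchmarks: neutral control DMSO, positive control TFP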
# CASP6 VEID inh: caspase-6 (human) enzyme inhibition | P55212 | purified caspase-6, Z-VEID-R110 cleavage fluorescence | inhibition, % at 12.5 µM | 0.53% of 350,000 active;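 active means mean inhibition across replicates at least about 35%, with every replicate also reaching that limit, limit read from the data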;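 further: 0% = median of neutral control wells and 100% = no fluorescence left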
# rRNA inh HTS: inhibitors of bacterial rRNA selective over humanized ribosomes | E. coli WT GFP vs humanized-ribosome RFP mutants, fluorescence, 24 h; hits give low values; DMSO median 0, no signal -100 | GFP signal change (wild-type ribosome), % (test concentration not listed) | 1.6% of 350,000 active | AID 720706;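 active means significant combined selectivity score with lowered wild-type GFP, culture density cut under 30%, mutant RFP and density less affected; inactive means any of these conditions unmet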
# PGC1a acetyl inh: lowers PGC1a acetylation signal in U2OS cells; AlphaScreen anti-acetyl-lysine; with virally co-expressed GCN5 acetyltransferase; inhibition, % at 15.6 µM; 0.17% of 350,000 active;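 active means every replicate shows inhibition of at least 40%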;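 further: 0% = neutral control wells and 100% = positive control wells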
# ARNT-TACC3 inh: disrupts binding between human ARNT and TACC3; Q9Y6A5; AlphaScreen His-ARNT PAS-B/GST-TACC3 binding, luminescence; TACC3 fragment carries E629A point mutation; inhibition, % at 9.99 µM; 0.66% of 390,000 active; AID 623870;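 active means mean inhibition of replicates at least 50% and at least half of replicates each reaching 50%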;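 further: 0% = complete ARNT plus TACC3 wells and 100% = ARNT alone without TACC3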
# ERAP1 inh: inhibitors of human ERAP1 aminopeptidase. 0.15% of 340,000 active. inhibition, % at 10.7 µM. Q9NZ08. recombinant ERAP1, Leu-AMC fluorescence, 60 min;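 active means mean replicate inhibition of at least 30%, or all replicates individually reaching that 30% level; inactive means mean below 30% and not every replicate reaching it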;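 further: 0% = neutral control wells and 100% = L-leucinethiol positive control wells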
# Numbers without * were called inactive; . = no result given.
SMILES,S100A4 MyoIIA,CASP6 VEID inh,rRNA inh HTS,PGC1a acetyl inh,ARNT-TACC3 inh,ERAP1 inh
O=C(Nc1c(-c2ccc3c(c2)OCO3)[nH][nH]c1=O)c1ccccc1,1,45*,6,2,.,.
C[C@H]1CN([C@@H](C)CO)S(=O)(=O)c2ccc(C#CC3(O)CCCC3)cc2O[C@H]1CN(C)C(=O)c1ccncc1,6,2,1,-5,1,-6
COc1ccc(CC(=O)O/N=C(\N)c2ccccc2)cc1OC,-9,-1,-22*,-8,-6,0
CO[C@@H]1CN(C)C(=O)c2cc(NC(=O)CC(F)(F)F)ccc2OC[C@@H](C)N(C(=O)C2CCOCC2)C[C@@H]1C,-41,1,2,3,.,1
COc1ccc(N2CCN(CCCNC(=O)C(=O)c3c[nH]c4ccccc34)CC2)cc1,2,2,-9,2,48*,-2
CN(C)c1ccc2c(c1)[C@@H]1C[C@@H](CC(=O)NCc3ccccn3)O[C@@H](CO)[C@@H]1O2,31,40*,5,-13,13,1
CCN(CC)c1ccc(N=Nc2ncn[nH]2)cc1,-8,5,6,-14,70*,8
CCOC(=O)c1nc(C)sc1-c1ccnn1S(=O)(=O)c1cccc(Cl)c1,0,6,-29*,.,1,-2
COc1ccc(C(=O)OCC(=O)c2ccc(F)cc2)cc1OC,2,22,-22*,.,-6,4
C[C@@H]1CN([C@H](C)CO)C(=O)c2cccc(NC(=O)C3CCCCC3)c2O[C@@H]1CN(C)S(=O)(=O)c1ccccc1,0,5,0,10,.,2
CN(C)c1ccc(P(=O)(OCc2ccccc2)C(O)c2ccccc2)cc1 (stereo unspecified),2,-2,-20*,-8,-2,-1
C(=N\N(Cc1ccccc1)c1ccccc1)/c1cccnc1,3,-4,-52,.,.,1
CCNC(=O)[C@H]1[C@H](CO)[C@H]2Cn3c(ccc(C4=CCCCC4)c3=O)[C@H]2N1Cc1ccccc1F,3,-1,-4,.,4,2
CCn1cc([N+](=O)[O-])c(C(=O)Nc2ccn(C34CC5CC(CC(C5)C3)C4)n2)n1,.,.,.,.,1,.
Fc1ccc(CNC(=S)Nc2cccc(C(F)(F)F)c2)cc1,.,.,.,.,-8,.
COc1ccc(NC(=O)Cc2ccc(C)cc2)cc1S(=O)(=O)N1CCCCC1,14,-2,-16,4,.,-1
Cc1ccc(CSCC(=O)Nc2ccc3c(c2)OCO3)cc1,5,5,-30*,-8,-1,4
NC(=O)NC(=O)CC1S/C(=N/N=C2/NC(=O)CS2)NC1=O (stereo unspecified),2,1,8,-4,66*,4
COc1ccccc1NC1=C(N2CCCCC2)C(=O)c2ccccc2C1=O,.,.,.,.,33,.
FC(F)(F)c1cccc(-c2nn[nH]n2)c1,-7,1,7,1,-11,.
O=C(NC1CCCC1)N1CC(=O)N2[C@H](CO)[C@@H](c3ccc(/C=C/c4ccccc4)cc3)[C@H]2C1,-8,-2,-16,2,.,0
Oc1ccc(F)c2cccnc12,5,6,23,14,21,-3
Cc1ccc(C(=O)NCCCCNC(=O)c2ccc(C)o2)o1,.,.,.,-2,-3,.
Nc1nc(SCc2ccc(Cl)c(Cl)c2)n[nH]1,-7,10,-37*,2,0,6
CCOC(=O)N1CCN(S(=O)(=O)c2ccc(C(=O)Nc3sc4c(c3C(=O)OC)CCN(C)C4)cc2)CC1,1,-22,-15*,.,.,-3
SMILES,S100A4 MyoIIA,CASP6 VEID inh,rRNA inh HTS,PGC1a acetyl inh,ARNT-TACC3 inh,ERAP1 inh
CO[C@H]1CN(C)C(=O)c2cc(NC(=O)C3CCCC3)ccc2OC[C@@H](C)N(CC2CC2)C[C@@H]1C,1,3,0,-2,-2,2
COc1cc2c(cc1OC)-c1cc(NC3CCCCC3)nc(=O)n1CC2,.,.,.,-1,46*,.
Cc1cccn2c(=O)c3cc(C(=O)NCc4cccnc4)c(=N)n(CC4CCCO4)c3nc12 (stereo unspecified),-2,9,17,.,-7,86*
O=C(NCc1nc(-c2ccc(C(F)(F)F)cc2)no1)Nc1cc(Cl)cc(Cl)c1,4,-5,-47*,-4,2,-3
C[C@@H]1CCCCO[C@H](CN(C)CC2CCCCC2)[C@H](C)CN([C@H](C)CO)C(=O)c2cc(NS(=O)(=O)c3cn(C)cn3)ccc2O1,11,-3,2,.,-5,-1
CCCNC(=O)[C@@H]1[C@@H](CO)[C@@H]2Cn3c(ccc(-c4ccc(OC)cc4)c3=O)[C@H]1N2CC,3,1,0,0,.,-2
O=C(CSc1nnc(-c2ccncc2)n1Cc1ccco1)c1ccc(Cl)cc1,0,2,-20*,.,8,1
O=C(Nc1ccc(Oc2cccc(C(F)(F)F)c2)nc1)c1cccs1,-5,-2,-44*,.,-5,.
O=S(=O)(Nc1ccc(Cl)cc1)c1cccc2cccnc12,-3,-2,-23,-1,38*,0
COc1ccccc1CN1CCNC(=O)C1CC(=O)NCCCN1CCOCC1 (stereo unspecified),131*,-22,5,-6,.,0
COc1cccc(NS(=O)(=O)c2ccc3c(c2)NC(=O)CC(=O)N3)c1,-4,99*,1,-1,-3,3
CC(C)(C)Cc1nc2ccccc2n1CCc1ccccc1,.,.,.,-20,1,.
CCCNC(=O)Nc1ccc2c(c1)OC[C@@H](C)N(Cc1ccc(-c3ccccn3)cc1)C[C@@H](C)[C@@H](OC)CN(C)C2=O,0,-1,-1,-2,-10,2
Cc1nc2nc(-c3ccccc3)cn2nc1C,-15,0,-26*,5,12,-20
CCCNC(=O)[C@@H]1[C@@H](CO)[C@@H]2Cn3c(cccc3=O)[C@@H]2N1C(=O)C1CCC1,106*,-3,3,.,-5,3
COc1ccc(C(=O)NNC(=O)c2ccc(S(=O)(=O)N3CCCCC3)cc2)cc1,2,1,5,2,-5,4
CN1CCN(C(=O)C[C@H]2CC[C@H](NS(=O)(=O)c3cccc(F)c3)[C@@H](CO)O2)CC1,-8,-3,3,1,.,1
CC(NC(=O)c1ccccc1Cl)c1nnc(SCC(=O)Nc2ccc(C(=O)O)cc2)n1C (stereo unspecified),.,.,.,7,2,.
